Experimental data reported in ChEMBL document CHEMBL4831507, “Development of FABP4/5 inhibitors with potential therapeutic effect on type 2 Diabetes Mellitus” (Eur J Med Chem, 2021).
Values belong to the compound of their own block, whether it stands above or below them. Activity calls are given as the source filed them. The rule behind the calls is not given here.

Experiments:
[1] = molecular target: T1, Fatty acid-binding protein, adipocyte (Homo sapiens, UniProt P15090); test: Displacement of 1,8-ANS from FABP4 (unknown origin) at 25 uM incubated for 3 mins by fluorescence based analysis relative to control
Method in brief: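 Single-concentration percent inhibition in the 1,8-ANS displacement assay with FABP4. Compound incubated with protein and probe in phosphate buffer for 3 min at room temperature; fluorescence read at ex 370/em 470 nm.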
Target sequence in this assay (P15090 2-132 limits assumed): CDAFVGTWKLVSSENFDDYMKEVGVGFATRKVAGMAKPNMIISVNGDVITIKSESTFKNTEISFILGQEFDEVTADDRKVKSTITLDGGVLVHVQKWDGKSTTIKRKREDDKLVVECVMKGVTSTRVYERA

[2] = molecular target: T1, Fatty acid-binding protein, adipocyte; test: Displacement of 1,8-ANS from FABP4 (unknown origin) incubated for 3 mins by fluorescence based analysis
Method in brief: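 1,8-ANS displacement using purified recombinant FABP3, FABP4 or FABP5. Compound incubated with protein and 1,8-ANS in phosphate buffer for 3 min at room temperature. Fluorescence read at ex 370/em 470 nm. IC50 by nonlinear regression, mean ± SD of three independent experiments.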
Target sequence in this assay (P15090 whole entry): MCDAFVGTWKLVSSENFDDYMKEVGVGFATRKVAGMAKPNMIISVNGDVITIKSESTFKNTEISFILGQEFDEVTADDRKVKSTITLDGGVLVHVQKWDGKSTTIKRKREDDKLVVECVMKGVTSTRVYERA

[3] = molecular target: Fatty acid-binding protein 5 (Homo sapiens, UniProt Q01469); test: Displacement of 1,8-ANS from FABP5 (unknown origin) incubated for 3 mins by fluorescence based analysis
Sequence of Fatty acid-binding protein 5 (Q01469 whole entry): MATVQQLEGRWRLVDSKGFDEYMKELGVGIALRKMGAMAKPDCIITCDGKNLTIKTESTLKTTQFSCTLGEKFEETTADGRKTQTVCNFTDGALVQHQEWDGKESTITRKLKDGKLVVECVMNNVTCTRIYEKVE

3T3-L1 [4] = test: Cytotoxicity against mouse 3T3-L1 cells assessed as reduction in cell viability at 100 uM incubated for 24 hrs by CCK8 assay; assay type: cell-based; details: 3t3-l1, 24 h
[5] = Metabolic stability in mouse liver microsomes assessed as half life at 0.1 uM preincubated for 10 mins followed by NADPH addition and measured for 60 mins by LC-MS/MS analysis; assay type: ADME, Microsome; details: time 70 min
Method in brief: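 Mouse liver microsomes 0.33 mg/mL in 0.1 M Tris pH 7.4 with 5 mM MgCl₂, 0.01% DMSO and 0.005% BSA. Compound final […]. Preincubated 10 min at 37 °C; reaction started with 1 mM NADPH. Samples at 0, 7, 17, 30 and 60 min quenched with cold methanol, then analysed by LC-MS/MS.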

3T3-L1 [6] = test: Anti-lipolytic activity in mouse 3T3-L1 cells assessed as inhibition of forskolin-stimulated glycerol release at 80 uM preincubated for 24 hrs followed by forskolin stimulation for 1 hr; assay type: functional, cell-based; details: time 25.0 hrs

Structure (SMILES): Cc1noc(C)c1-c1ccc(S(=O)(=O)Nc2ccc(F)c(C(=O)O)c2)c2ccccc12
inhibition [1]: 61%

Structure (SMILES): COc1c(-c2cc(Cl)ccc2Cl)cc(S(=O)(=O)Nc2ccc(F)c(CC(=O)O)c2)c2ccccc12
inhibition [1]: 52%

Structure (SMILES): O=C(O)c1cc(NS(=O)(=O)c2ccc(-c3ccccc3OC(F)(F)F)c3ccccc23)ccc1F
inhibition [1]: 74%
IC50 [2]: 12.5 µM
IC50 [3]: 8.2 µM

Structure (SMILES): COc1c(-c2ccc(F)cc2F)cc(S(=O)(=O)Nc2ccc(F)c(CC(=O)O)c2)c2ccccc12
inhibition [1]: 96%
IC50 [2]: 3.14 µM

Structure (SMILES): COc1c(-c2ccccc2O)cc(S(=O)(=O)Nc2ccc(F)c(CC(=O)O)c2)c2ccccc12
inhibition [1]: 86%
IC50 [2]: 8.03 µM

Structure (SMILES): O=C(O)c1cc(NS(=O)(=O)c2ccc(OCCC3CCCCC3)c3ccccc23)ccc1F
half-life at 0.1 µM [5]: 23.5 min

Structure (SMILES): Cc1cc(F)ccc1-c1ccc(S(=O)(=O)Nc2ccc(F)c(C(=O)O)c2)c2ccccc12
inhibition [1]: 85%
IC50 [2]: 5 µM
half-life at 0.1 µM [5]: 88.4 min
Activity (3T3-L1 [6]): Active
Activity (3T3-L1 [4]): Non-Toxic

Structure (SMILES): O=C(O)c1cc(NS(=O)(=O)c2ccc(-c3ccncc3)c3ccccc23)ccc1F
inhibition [1]: 52%

Structure (SMILES): COc1c(-c2ccc(F)cc2)cc(S(=O)(=O)Nc2ccc(F)c(CC(=O)O)c2)c2ccccc12
inhibition [1]: 95%
IC50 [2]: 4.71 µM

Structure (SMILES): O=C(O)c1cc(NS(=O)(=O)c2ccc(-c3ccc(O)cc3)c3ccccc23)ccc1F
inhibition [1]: 73%
IC50 [2]: 8.24 µM

Structure (SMILES): COc1c(-c2ccccc2C(F)(F)F)cc(S(=O)(=O)Nc2ccc(F)c(CC(=O)O)c2)c2ccccc12
inhibition [1]: 56%
IC50 [3]: 7.72 µM

Structure (SMILES): O=C(O)c1cc(NS(=O)(=O)c2ccc(-c3ccc(F)cc3F)c3ccccc23)ccc1F
inhibition [1]: 85%
IC50 [2]: 4.7 µM
Activity (3T3-L1 [4]): Non-Toxic

Structure (SMILES): COc1c(-c2ccc(F)c(Cl)c2)cc(S(=O)(=O)Nc2ccc(F)c(CC(=O)O)c2)c2ccccc12
inhibition [1]: 88%
IC50 [2]: 5 µM

Structure (SMILES): COc1c(-c2ccccc2Cl)cc(S(=O)(=O)Nc2ccc(F)c(CC(=O)O)c2)c2ccccc12
inhibition [1]: 77%
IC50 [2]: 8.02 µM
IC50 [3]: 7.57 µM
half-life at 0.1 µM [5]: 43.1 min
Activity (3T3-L1 [6]): Active
Activity (3T3-L1 [4]): Non-Toxic

Structure (SMILES): COc1c(-c2ccccc2C(C)C)cc(S(=O)(=O)Nc2ccc(F)c(CC(=O)O)c2)c2ccccc12
inhibition [1]: 50%
IC50 [3]: 2.9 µM
half-life at 0.1 µM [5]: 15.1 min
Activity (3T3-L1 [6]): Active
Activity (3T3-L1 [4]): Non-Toxic

Further lines, with some results ahead:

inhibition [1]: 80%
IC50 [2]: 7.68 µM
Structure (SMILES): O=C(O)c1cc(NS(=O)(=O)c2ccc(-c3ccc(F)cc3)c3ccccc23)ccc1F

inhibition [1]: 90%
IC50 [2]: 4.77 µM
IC50 [3]: 6.08 µM
Structure (SMILES): COc1c(-c2ccc(F)cc2Cl)cc(S(=O)(=O)Nc2ccc(F)c(CC(=O)O)c2)c2ccccc12
Activity (3T3-L1 [4]): Non-Toxic

inhibition [1]: 74%
IC50 [2]: 11.9 µM
IC50 [3]: 16.8 µM
Structure (SMILES): CC(C)c1ccccc1-c1ccc(S(=O)(=O)Nc2ccc(F)c(C(=O)O)c2)c2ccccc12

inhibition [1]: 84%
IC50 [2]: 6.45 µM
Structure (SMILES): COc1c(-c2cccc(Cl)c2F)cc(S(=O)(=O)Nc2ccc(F)c(CC(=O)O)c2)c2ccccc12

inhibition [1]: 82%
IC50 [2]: 4.84 µM
Structure (SMILES): O=C(O)c1cc(NS(=O)(=O)c2ccc(-c3ccccc3)c3ccccc23)ccc1F

inhibition [1]: 80%
IC50 [2]: 5.16 µM
IC50 [3]: 7.72 µM
Structure (SMILES): COc1c(-c2ccccc2C)cc(S(=O)(=O)Nc2ccc(F)c(CC(=O)O)c2)c2ccccc12

inhibition [1]: 40%
Structure (SMILES): O=C(O)c1cc(NS(=O)(=O)c2ccc(-c3ccc(C(F)(F)F)cc3)c3ccccc23)ccc1F

inhibition [1]: 63%
IC50 [2]: 14.3 µM
IC50 [3]: 3.2 µM
Structure (SMILES): CCc1ccccc1-c1cc(S(=O)(=O)Nc2ccc(F)c(CC(=O)O)c2)c2ccccc2c1OC

inhibition [1]: 95%
IC50 [2]: 2.63 µM
IC50 [3]: 8.97 µM
half-life at 0.1 µM [5]: 102 min
Structure (SMILES): COc1c(-c2ccc(F)cc2C)cc(S(=O)(=O)Nc2ccc(F)c(C(=O)O)c2)c2ccccc12
Activity (3T3-L1 [6]): inactive

inhibition [1]: 87%
IC50 [2]: 5.25 µM
Structure (SMILES): COc1c(-c2ccccc2F)cc(S(=O)(=O)Nc2ccc(F)c(CC(=O)O)c2)c2ccccc12
